Compounds with a hit are over-represented: about 1.5% of the library has one in this group of screens.
CAL PDZ FP-1: human CAL PDZ-peptide interaction inhibition; Q9HD26; purified CAL PDZ, TMR-peptide fluorescence polarization, 1 h; inhibition, % at 20 µM; 330,000 tested, 0.02% active; AID 504414;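 active means highest replicate inhibition of at least 40%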
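Material: tagged CAL PDZ protein CerCALP, purified; buffer or medium: sodium phosphate/NaCl buffer pH 7.4 with TCEP, IgG, Thesit; also added: fluorescent TMR peptide probe; schedule: 1 h incubation at room temperature before polarization reading; technique: fluorescence polarization from S- and P-plane intensities, G-factor corrected; control set: unlabelled peptide and DMSO controls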
Keap1-Nrf2 PPI: inhibitors of human Keap1-Nrf2 protein-protein interaction. Keap1 Kelch-Nrf2 peptide fluorescence polarization, 1536-well. inhibition, % at 9.4 µM. 340,000 tested, 0.15% active; in the data active means inhibition above about 12%;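 further: human Keap1 Kelch domain with fluorescein labeled Nrf2 9mer peptide probe; higher means more block of Keap1 binding to Nrf2 peptide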
CAL PDZ FP-2: inhibitors of human CAL PDZ peptide binding | Q9HD26 | 300,000 tested, 0.92% active | inhibition, % at 24.9 µM | purified CAL PDZ, TMR-peptide fluorescence polarization, 1 h;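 active means mean inhibition of at least 30% with at least half of replicates also reaching 30%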
C-LANA FP: inhibitors of KSHV LANA C-terminal domain DNA binding; MBP-C-LANA/FAM-LBS DNA binding, fluorescence polarization; 340,000 tested, 0.078% active; AID 504423; inhibition, % at 9 µM;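 active means highest replicate inhibition at or above 60% at 9 µM, even if other replicates fall short; inactive means all replicates below 60% inhibition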
LANA-H2B inh: blocks KSHV LANA binding to histone H2A/H2B; 320,000 tested, 0.6% active; cell-free LANA-H2A/H2B peptide, fluorescence polarization; inhibition, % (concentration not given with the values); AID 2629; Q9QR71; in the data active means inhibition mostly above about 10%, no sharp cut-off; inactive means mostly below about 6.7%
Target sequence (Q9QR71 whole entry, looked up): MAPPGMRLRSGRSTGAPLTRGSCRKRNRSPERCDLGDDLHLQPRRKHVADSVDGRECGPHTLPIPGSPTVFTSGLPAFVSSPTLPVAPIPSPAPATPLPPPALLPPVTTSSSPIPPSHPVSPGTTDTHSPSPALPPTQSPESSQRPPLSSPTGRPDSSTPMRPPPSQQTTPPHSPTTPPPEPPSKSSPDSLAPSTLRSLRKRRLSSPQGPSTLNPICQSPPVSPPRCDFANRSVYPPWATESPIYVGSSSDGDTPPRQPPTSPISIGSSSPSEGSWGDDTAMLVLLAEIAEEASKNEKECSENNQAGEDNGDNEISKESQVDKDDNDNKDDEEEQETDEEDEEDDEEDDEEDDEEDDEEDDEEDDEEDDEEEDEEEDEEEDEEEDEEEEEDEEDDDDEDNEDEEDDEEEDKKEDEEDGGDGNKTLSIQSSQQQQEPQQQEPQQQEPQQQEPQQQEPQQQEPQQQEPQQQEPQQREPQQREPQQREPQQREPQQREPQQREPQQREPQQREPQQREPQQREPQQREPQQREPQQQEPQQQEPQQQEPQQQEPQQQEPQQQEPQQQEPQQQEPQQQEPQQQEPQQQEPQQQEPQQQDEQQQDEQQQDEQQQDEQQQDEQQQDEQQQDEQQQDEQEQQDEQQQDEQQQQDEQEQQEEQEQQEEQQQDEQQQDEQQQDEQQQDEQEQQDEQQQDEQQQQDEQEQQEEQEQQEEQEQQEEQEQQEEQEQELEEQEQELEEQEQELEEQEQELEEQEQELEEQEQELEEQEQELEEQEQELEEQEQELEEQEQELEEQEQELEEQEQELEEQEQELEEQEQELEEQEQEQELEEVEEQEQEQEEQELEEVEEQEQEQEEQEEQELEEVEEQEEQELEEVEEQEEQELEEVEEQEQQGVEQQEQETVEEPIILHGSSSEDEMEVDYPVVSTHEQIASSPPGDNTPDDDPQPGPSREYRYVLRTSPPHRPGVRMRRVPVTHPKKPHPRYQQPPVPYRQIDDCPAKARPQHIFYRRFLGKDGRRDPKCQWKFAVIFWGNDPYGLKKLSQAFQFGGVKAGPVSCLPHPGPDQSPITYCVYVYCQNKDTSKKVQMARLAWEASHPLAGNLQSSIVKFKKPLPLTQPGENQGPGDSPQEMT
CaV13 ICDI inh: Disruptors of the CACNA1D IQ motif to Ca2+-dependent inactivation inhibitor domain association, primary screening, Förster resonance energy transfer in intact living … | inhibition, % at 12.3 µM | AID 743397 | 340,000 tested, 0.098% active | HEK cells, CFP/YFP FRET ICDI-IQ, plate reader, 10 min; percent FRET-ratio fall versus neutral wells;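 active means mean replicate inhibition of at least 30% and at least 1% of replicates passing that level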
A number is an active result; i = inactive; nt = no result given; + = active, no number.

SMILES | CAL PDZ FP-1 | Keap1-Nrf2 PPI | CAL PDZ FP-2 | C-LANA FP | LANA-H2B inh | CaV13 ICDI inh
O=C(O)Cn1c(-c2ccccc2)cc2ccccc21 | i | i | 62 | i | i | i
Cc1ccnn1CC(=O)N/N=C/c1cccs1 | i | i | i | i | i | i
Cc1ccc(-n2nc3c(c2NC(=O)c2ccc(F)c(F)c2)CS(=O)(=O)C3)cc1 | i | i | i | i | 109.2 | i
Cc1nn(C)c(C(=O)Sc2cccc(Cl)c2)c1[N+](=O)[O-] | i | i | 95 | i | i | i
Cc1ccc(C(=O)N2O[C@]34C=C[C@]25C[C@@H](O)CC[C@]5(C)C3CC[C@]2(C)[C@@H]([C@H](C)/C=C/[C@H](C)C(C)C)CC[C@H]24)cc1 (some centres undefined) | nt | nt | nt | nt | nt | i
COc1ccccc1C(=O)Nc1ccc2c(c1)nc(CN1CCCCC1)n2C | i | i | 71 | i | i | i
COC(=O)C1=CN(CC2CCCO2)C=C(C(=O)OC)C1c1cccc(O)c1 (centres undefined) | i | i | i | i | i | 83
COC(=O)c1ccc(NC(=O)c2c(C(=O)Nc3ccccc3)sc3nc(C)cc(=O)n23)cc1 | i | i | 99 | i | i | i
COc1ccc(Nc2nc3ccccc3n3cnnc23)cc1 | i | i | 60 | i | i | i
O=C(C1=C(O)C(=O)N(CC2CCCO2)C1c1cccc(Cl)c1)c1ccco1 (centres undefined) | i | i | i | i | i | i
Cc1cc(Br)cn2c(Cc3cccc(F)c3)c(-c3ccco3)nc12 | nt | nt | nt | nt | nt | i
CCN1CCN(C(=O)Cn2cnc3sc(C)c(S(=O)(=O)N4CCN(c5ncccn5)CC4)c3c2=O)CC1 | i | i | i | i | i | i
CCN1C(=O)/C(=C\N(C(C)=O)c2ccccc2)OC1=S | i | i | i | i | i | nt
O=C(CCNC(=O)c1ccc(Br)cc1)NNC(=O)COc1ccccc1F | i | i | i | i | i | i
COc1ccccc1OCc1ccc(C(=O)N(C)c2ccccc2)o1 | i | i | i | i | i | 39
COc1cc(NC(=O)CN(C)S(=O)(=O)c2cccs2)cc(OC)c1 | i | i | i | i | i | i
O=S(=O)(NCc1ccc(Cl)cc1Cl)c1ccc(N2CCOCC2)nc1 | i | i | 36.4 | i | i | i
Cc1ccccc1/C=C1\Oc2ccccc2C1=O | i | i | i | i | 57 | i
COc1ccc(CCNC(=O)C(=O)NCC2CCCO2)cc1OC (centres undefined) | i | i | i | i | 40.6 | i
O=C1NC[C@H](CCCCN2C[C@H](Cc3ccc(O)cc3)N(CCc3ccccc3)C(=O)C2=O)N(CC2CCCCC2)C1=O | nt | nt | nt | nt | nt | i
Cc1cc(NC(=O)C2CC(=O)N(c3cccc(Cl)c3)C2)no1 (centres undefined) | i | i | i | i | 11 | i
CCOC(=O)C(C)Sc1cc(CS(=O)(=O)c2ccccc2)nc(-c2ccccc2)n1 (centres undefined) | i | i | nt | i | i | i
Cc1nc2ccccn2c1-c1ccnc(=S)[nH]1 | i | i | + | i | i | i
Cn1cnc(S(=O)(=O)Nc2ccc(OC(F)(F)F)cc2)c1 | i | i | nt | i | i | +
COc1ccc(C2CC(=O)C(c3ccc(Cl)c(Cl)c3)=CN2Cc2ccccc2)cc1 (centres undefined) | nt | nt | nt | nt | nt | i
SMILES | CAL PDZ FP-1 | Keap1-Nrf2 PPI | CAL PDZ FP-2 | C-LANA FP | LANA-H2B inh | CaV13 ICDI inh
C[C@@H]1ON(C)[C@H]2C[C@H]3c4cc(N5CCN(C)CC5)ccc4CCN3C[C@@H]12 | nt | nt | nt | nt | nt | i
Nc1cc(=O)[nH]c(SCC(=O)Nc2cccc(Cl)c2)n1 | i | i | nt | i | i | nt
C[C@@H]1CN([C@@H](C)CO)C(=O)CCCn2cc(nn2)CO[C@H]1CN(C)C(=O)Nc1ccnc(N2CCOCC2)c1 | nt | nt | nt | nt | nt | i
COc1ccc(OC)c(NC(=O)N2CCCC(C(=O)c3ccccc3OC)C2)c1 (centres undefined) | i | i | 77 | i | i | i
Cc1nn(C(C)C(=O)NCCCN2CCCCCC2)c(=O)c2c1sc1ccccc12 (centres undefined) | i | i | i | i | i | i
Cc1nonc1CN(C)C(=O)c1cc(COc2ccc(F)cc2Cl)on1 | i | i | i | i | i | i
CCSc1nnc(NC(=O)c2ccco2)s1 | i | i | i | i | i | i
O=C(C[C@@H]1C/C=C/CCCC(=O)O[C@H](c2ccccc2)CNC1=O)N[C@H](CO)Cc1ccccc1 | i | i | i | i | 10 | i
C=CCNc1ccc2c(c1)OC[C@H](Cc1ccccc1)NS2(=O)=O | nt | nt | nt | nt | nt | i
Cc1ccc(OCc2nnn(CC(=O)NS(=O)(=O)c3c(C)noc3C)c2-c2ccccc2)cc1 | nt | nt | nt | nt | nt | i
CCN(CC)S(=O)(=O)c1ccc(N2CCOCC2)c(NS(=O)(=O)c2ccc(C)c(C)c2)c1 | i | i | 88.6 | i | i | i
N=c1oc2cc(O)ccc2cc1C(=O)Nc1nc2ccccc2s1 | i | i | i | i | i | 81
CC(C)[C@H](NS(=O)(=O)c1ccccc1)C(=O)OCC(=O)N1N=C(c2ccc(Cl)cc2)CC1c1ccco1 (some centres undefined) | i | i | i | i | i | nt
COc1ccc(Sc2cccc3c2S(=O)(=O)N(C2CC2)C[C@@H](COCc2ccccc2)O3)cc1OC | nt | nt | nt | nt | nt | i
Cc1ccc(S(=O)(=O)Nc2ccc3c(c2)nc(CCN2CCCCC2)n3C)cc1 | i | i | i | i | i | i
CSc1ncccc1C(=O)OCC(=O)N(CC(C)C)C1CCS(=O)(=O)C1 (centres undefined) | i | i | i | i | i | i
CN1OC[C@@H]2CN3C(=Nc4cc(C(F)(F)F)cc(C(F)(F)F)c4)Sc4ccccc4[C@@H]3C[C@@H]21 | nt | nt | nt | nt | nt | i
N#Cc1ccccc1NCc1ccccc1 | i | i | i | i | 15.0 | nt
COc1ccc(CNc2ccc(-c3ccccc3OC)nn2)cc1 | i | i | 55.5 | i | i | i
CC(C)C1Cc2c(sc3c2c(=O)n(-c2ccccc2)c2n[nH]c(=S)n32)CO1 (centres undefined) | i | i | + | i | i | i
Cc1ccccc1Nc1nc(N)nc(CN(C)c2ccccc2)n1 | i | i | i | i | 28.1 | i
COc1cc(CNc2ccc(C)c(C)c2)cc(OC)c1OC | i | i | nt | i | 5.5 | nt
CC(=O)Oc1ccc(C(=O)Nn2cnnc2)cc1 | i | i | i | i | 18.5 | nt
Cc1ccc(N2CCN(CCCCN3C(=O)C4CCCN4C3=O)CC2)cc1 (centres undefined) | i | i | 63 | i | i | i
COC(=O)c1cc(=O)n(Cc2ccc3c(c2)OCO3)c(=Nc2ccc(F)c(Cl)c2)s1 | i | i | i | i | i | 38
Cc1ccc(C2=N/C(=C\c3coc4ccccc4c3=O)C(=O)O2)cc1 | nt | nt | nt | nt | nt | i
CCCS(=O)(=O)c1nc(S(=O)(=O)c2ccc(C)cc2)c(N2CCC3(CC2)OCCO3)s1 | i | i | 57 | i | i | i
O=C1NC(Cc2ccc(O)cc2)c2nc3ccc(Cl)cc3c(=O)n2-c2ccc(Cl)cc21 (centres undefined) | nt | nt | nt | nt | i | i

Screening data from PubChem.
